Tests used:
CHO-2B7 [1] = assay: Modulation of gamma secretase in CHO-2B7 cells assessed as reduction in amyloid beta 40 level at 20 uM after 5 hrs by MSD ELISA; type: cell-based; design: scale not given: the % may be the effect or the level left; conditions: Cricetulus griseus
CHO-2B7 [2] = assay: Modulation of gamma secretase in CHO-2B7 cells assessed as reduction in amyloid beta 42 level at 20 uM after 5 hrs by MSD ELISA; type: cell-based; design: scale not given: the % may be the effect or the level left; conditions: Cricetulus griseus
[3] = (§1) Metabolic stability in human liver microsomes assessed as compound remaining at 1 uM at 60 mins by LC/MS/MS analysis in absence of NADPH; type: ADME, Microsome; conditions: liver microsomes, read-out: Stability
Method in brief: (§2)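 Human liver microsomes were run without NADPH as a qualitative read of susceptibility to enzymatic hydrolysis. The read-out was percent parent remaining at 60 min.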

[4] = Modulation of gamma secretase in CHO-2B7 cells assessed as reduction in amyloid beta 42 level after 5 hrs by MSD ELISA; type: cell-based; conditions: Cricetulus griseus, CHO-2B7, 5 h
[5] = Modulation of gamma secretase in CHO-2B7 cells assessed as reduction in amyloid beta 40 level after 5 hrs by MSD ELISA; type: cell-based; conditions: Cricetulus griseus, CHO-2B7, 5 h
Liver microsomes [6] = assay: as §1; type: ADME, Microsome; conditions: microsomes, 1 h, 1 µM; method in brief: as §2
Liver microsomes [7] = assay: Metabolic stability in human liver microsomes at 1 uM after 60 mins by LC/MS/MS analysis; conditions: 1 h

SMILES	Activity (CHO-2B7 [1])	Activity (CHO-2B7 [2])	remaining at 1 h, 1 µM [3]	IC50 [4]	IC50 [5]	Stability (Liver microsomes [6])	Stability (Liver microsomes [7])
CC(=O)OC[C@H]1C[C@@H](C)[C@H]2[C@H](O1)[C@H](O)[C@@]1(C)[C@@H]3CC[C@H]4C(C)(C)[C@@H](O[C@H]5CN(C6COC6)CCO5)CC[C@@]45C[C@@]35CC[C@]21C	0%	0%	0%	–	–	–	–
CC(C)[C@@H](OC(N)=O)[C@H]1C[C@@H](C)[C@H]2[C@H](O1)[C@H](O)[C@@]1(C)[C@@H]3CC[C@H]4C(C)(C)[C@@H](OC(=O)N5CCC5)CC[C@@]45C[C@@]35CC[C@]21C	15%	40%	106%	–	–	–	–
CC(C)[C@@H](OC(=O)N(C)C)[C@H]1C[C@@H](C)[C@H]2[C@H](O1)[C@H](O)[C@@]1(C)[C@@H]3CC[C@H]4C(C)(C)[C@@H](OC(=O)N5CCOCC5)CC[C@@]45C[C@@]35CC[C@]21C	17%	–	118%	7400 nM	–	–	–
CC(=O)O[C@@H]([C@H]1C[C@@H](C)[C@H]2[C@H](O1)[C@H](O)[C@@]1(C)[C@@H]3CC[C@H]4C(C)(C)[C@@H](O[C@H]5CN(C(=O)CC6CC6)CCO5)CC[C@@]45C[C@@]35CC[C@]21C)C(C)(C)O	38%	–	2%	130 nM	–	–	–
C[C@@H]1C[C@H]([C@H](O)C(C)(C)O)O[C@H]2[C@H]1[C@@]1(C)CC[C@@]34C[C@@]35CC[C@H](O[C@H]3CN(CC(N)=O)CCO3)C(C)(C)[C@@H]5CC[C@H]4[C@]1(C)[C@H]2O	–	0%	–	60 nM	–	–	–
CC(C)[C@@H](OC(=O)N(C)C)[C@H]1C[C@@H](C)[C@H]2[C@H](O1)[C@H](O)[C@@]1(C)[C@@H]3CC[C@H]4C(C)(C)[C@@H](OC(N)=O)CC[C@@]45C[C@@]35CC[C@]21C	–	–	–	920 nM	19 µM	131%	–
CNC(=O)O[C@H](C(C)C)[C@H]1C[C@@H](C)[C@H]2[C@H](O1)[C@H](O)[C@@]1(C)[C@@H]3CC[C@H]4C(C)(C)[C@@H](OC(=O)N5CCC5)CC[C@@]45C[C@@]35CC[C@]21C	47%	–	–	17000 nM	–	152%	–
C[C@@H]1C[C@H]([C@H](O)C(C)(C)O)O[C@H]2[C@H]1[C@@]1(C)CC[C@@]34C[C@@]35CC[C@H](O[C@H]3CN(C(=O)c6nccn6C)CCO3)C(C)(C)[C@@H]5CC[C@H]4[C@]1(C)[C@H]2O	–	5%	–	130 nM	–	–	–
CC(C)[C@@H](OC(=O)N1CCC1)[C@H]1C[C@@H](C)[C@H]2[C@H](O1)[C@H](O)[C@@]1(C)[C@@H]3CC[C@H]4C(C)(C)[C@@H](OC(=O)NC5CNC5)CC[C@@]45C[C@@]35CC[C@]21C	–	–	–	100 nM	2.6 µM	127%	Stable
CC(C)[C@@H](OC(N)=O)[C@H]1C[C@@H](C)[C@H]2[C@H](O1)[C@H](O)[C@@]1(C)[C@@H]3CC[C@H]4C(C)(C)[C@@H](OC(=O)NC5CNC5)CC[C@@]45C[C@@]35CC[C@]21C	–	–	–	160 nM	4 µM	121%	–
CC(C)[C@@H](OC(N)=O)[C@H]1C[C@@H](C)[C@H]2[C@H](O1)[C@H](O)[C@@]1(C)[C@@H]3CC[C@H]4C(C)(C)[C@@H](OC(=O)N5CCOCC5)CC[C@@]45C[C@@]35CC[C@]21C	32%	–	–	3400 nM	–	130%	–
C[C@@H]1C[C@H]([C@H](OC(=O)N(C)C)C(C)(C)O)O[C@H]2[C@H]1[C@@]1(C)CC[C@@]34C[C@@]35CC[C@H](O)C(C)(C)[C@@H]5CC[C@H]4[C@]1(C)[C@H]2O	–	53%	115%	–	–	–	–
C[C@@H]1C[C@H](COC(=O)N(C)C)O[C@H]2[C@H]1[C@@]1(C)CC[C@@]34C[C@@]35CC[C@H](O[C@H]3CN(C(=O)CC6CC6)CCO3)C(C)(C)[C@@H]5CC[C@H]4[C@]1(C)[C@H]2O	63%	–	81%	1200 nM	–	–	–
CC(C)[C@@H](OC(=O)N1CCC1)[C@H]1C[C@@H](C)[C@H]2[C@H](O1)[C@H](O)[C@@]1(C)[C@@H]3CC[C@H]4C(C)(C)[C@@H](OC(=O)N5CCC5)CC[C@@]45C[C@@]35CC[C@]21C	–	–	–	470 nM	10 µM	158%	Stable
CC(C)[C@@H](OC(=O)N1CCC1)[C@H]1C[C@@H](C)[C@H]2[C@H](O1)[C@H](O)[C@@]1(C)[C@@H]3CC[C@H]4C(C)(C)[C@@H](OC(=O)N5CCC(F)(F)CC5)CC[C@@]45C[C@@]35CC[C@]21C	12%	–	–	9100 nM	–	–	Stable
COC(=O)OC[C@H]1C[C@@H](C)[C@H]2[C@H](O1)[C@H](O)[C@@]1(C)[C@@H]3CC[C@H]4C(C)(C)[C@@H](O[C@H]5CN(C(=O)CC6CC6)CCO5)CC[C@@]45C[C@@]35CC[C@]21C	46%	–	59%	330 nM	–	–	–
CNC(=O)O[C@H](C(C)C)[C@H]1C[C@@H](C)[C@H]2[C@H](O1)[C@H](O)[C@@]1(C)[C@@H]3CC[C@H]4C(C)(C)[C@@H](OC(=O)N5CCOCC5)CC[C@@]45C[C@@]35CC[C@]21C	17%	–	–	4600 nM	–	139%	–
CC(C)[C@@H](OC(=O)N1CCC1)[C@H]1C[C@@H](C)[C@H]2[C@H](O1)[C@H](O)[C@@]1(C)[C@@H]3CC[C@H]4C(C)(C)[C@@H](OC(N)=O)CC[C@@]45C[C@@]35CC[C@]21C	–	–	–	–	–	150%	–
CNC(=O)O[C@H](C(C)C)[C@H]1C[C@@H](C)[C@H]2[C@H](O1)[C@H](O)[C@@]1(C)[C@@H]3CC[C@H]4C(C)(C)[C@@H](OC(N)=O)CC[C@@]45C[C@@]35CC[C@]21C	40%	–	117%	950 nM	–	–	–
CC(C)[C@@H](OC(=O)N1CCC1)[C@H]1C[C@@H](C)[C@H]2[C@H](O1)[C@H](O)[C@@]1(C)[C@@H]3CC[C@H]4C(C)(C)[C@@H](OC(=O)NC5CCOCC5)CC[C@@]45C[C@@]35CC[C@]21C	27%	–	–	3000 nM	–	–	Stable
CNC(=O)O[C@@H]([C@H]1C[C@@H](C)[C@H]2[C@H](O1)[C@H](O)[C@@]1(C)[C@@H]3CC[C@H]4C(C)(C)[C@@H](O)CC[C@@]45C[C@@]35CC[C@]21C)C(C)(C)O	–	27%	96%	–	–	–	–
CCO[C@@H]([C@H]1C[C@@H](C)[C@H]2[C@H](O1)[C@H](O)[C@@]1(C)[C@@H]3CC[C@H]4C(C)(C)[C@@H](OC(=O)N5CCNC(C(F)(F)F)C5)CC[C@@]45C[C@@]35CC[C@]21C)C(C)(C)O (some centres undefined)	31%	–	–	390 nM	–	–	Stable
C[C@@H]1C[C@H]([C@H](O)C(C)(C)O)O[C@H]2[C@H]1[C@@]1(C)CC[C@@]34C[C@@]35CC[C@H](O[C@H]3CN(C(=O)C6(C)COC6)CCO3)C(C)(C)[C@@H]5CC[C@H]4[C@]1(C)[C@H]2O	–	50%	–	70 nM	–	–	–
